The text below walks through data of article PMC12325899 (Scientific Reports, 2025).

Data set [1] deals with T1, BCRP (Homo sapiens, UniProt Q9UNQ0).
T1 sequence (Q9UNQ0 1-655): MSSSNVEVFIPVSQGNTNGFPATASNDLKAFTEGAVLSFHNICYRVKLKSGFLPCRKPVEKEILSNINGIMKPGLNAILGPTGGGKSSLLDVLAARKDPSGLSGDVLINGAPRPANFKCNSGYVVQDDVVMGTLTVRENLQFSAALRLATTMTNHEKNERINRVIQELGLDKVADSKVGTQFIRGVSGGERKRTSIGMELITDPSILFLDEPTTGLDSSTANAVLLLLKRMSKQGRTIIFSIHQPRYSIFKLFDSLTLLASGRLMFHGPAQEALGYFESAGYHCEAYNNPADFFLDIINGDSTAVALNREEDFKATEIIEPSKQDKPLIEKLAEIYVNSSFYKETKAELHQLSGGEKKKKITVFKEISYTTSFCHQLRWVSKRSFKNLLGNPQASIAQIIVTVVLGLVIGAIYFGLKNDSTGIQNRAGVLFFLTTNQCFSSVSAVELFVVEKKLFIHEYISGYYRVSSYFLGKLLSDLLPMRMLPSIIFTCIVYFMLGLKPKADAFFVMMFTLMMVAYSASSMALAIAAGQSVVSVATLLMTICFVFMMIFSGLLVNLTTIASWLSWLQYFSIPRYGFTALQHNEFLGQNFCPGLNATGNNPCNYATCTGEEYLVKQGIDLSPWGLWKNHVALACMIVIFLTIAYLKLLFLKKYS
Kind of data set: BCRP inhibition, prazosin accumulation assay in MDCKII-BCRP cells. Particulars: for IC50: IC50 on BCRP activity, prazosin 5 µM, 20 min, MDCKII-BCRP; for inhibition at 20 min, 2 µM: human, pH 7.4.

A further data set deals with MDCKII-BCRP cells. Description: Reversal of BCRP-mediated resistance to SN-38. It is filed as cell-based, canine. Particulars: flavonol 5 µM; CC50 in MDCKII-BCRP comparable to mock cells.
Data set [2] concerns the target T2, BCRP (Rattus norvegicus, UniProt Q80W57).
T2 sequence (Q80W57 1-657): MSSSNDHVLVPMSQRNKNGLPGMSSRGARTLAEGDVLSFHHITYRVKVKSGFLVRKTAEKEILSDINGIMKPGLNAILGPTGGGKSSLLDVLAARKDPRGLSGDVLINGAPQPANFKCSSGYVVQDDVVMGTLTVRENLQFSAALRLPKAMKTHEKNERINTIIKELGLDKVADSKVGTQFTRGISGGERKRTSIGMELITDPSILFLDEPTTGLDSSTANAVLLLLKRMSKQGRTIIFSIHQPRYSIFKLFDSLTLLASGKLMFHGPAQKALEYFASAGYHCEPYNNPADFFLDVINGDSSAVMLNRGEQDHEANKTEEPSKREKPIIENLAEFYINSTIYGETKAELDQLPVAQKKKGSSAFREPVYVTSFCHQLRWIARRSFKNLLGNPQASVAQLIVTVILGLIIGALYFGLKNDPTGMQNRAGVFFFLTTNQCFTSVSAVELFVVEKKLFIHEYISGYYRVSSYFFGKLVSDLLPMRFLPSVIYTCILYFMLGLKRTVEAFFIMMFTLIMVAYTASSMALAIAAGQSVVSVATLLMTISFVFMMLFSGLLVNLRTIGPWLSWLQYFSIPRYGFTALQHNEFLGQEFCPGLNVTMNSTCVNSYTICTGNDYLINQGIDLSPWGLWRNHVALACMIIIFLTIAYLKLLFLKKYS
Description: In vivo pharmacokinetic interaction with the BCRP substrate sulfasalazine. Also noted: species or system Sprague-Dawley (SD) rats. Particulars: rats; for half-life: male, Sprague-Dawley, rat, plasma, po, 2 mg/kg, t1/2 of sulfasalazine; for increase of sulfasalazine AUClast versus sulfasalazine alone / increase of sulfasalazine Cmax versus sulfasalazine alone: flavonol 5 mg/kg co-administered with sulfasalazine 2 mg/kg oral. The method, boiled down: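 Male SD rats (8 weeks, 250–270 g), acclimatized 1 week and fasted overnight with water, n = 5/group. Oral sulfasalazine 2 mg/kg alone or co-administered with test flavonol 5 mg/kg. Plasma was separated at 4 °C and sulfasalazine measured by LC-MS/MS after methanol precipitation with IS. Noncompartmental analysis: AUClast by trapezoidal rule, Cmax observed. Groups were compared with Student's t-test; mean ± SD.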

Data set [3] is described as follows: Plasma pharmacokinetics of the flavonols after oral co-administration. It is filed as in vivo, Sprague-Dawley (SD) rats. Particulars: male, Sprague-Dawley, rat, 5 mg/kg. A digest of the protocol: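 Fasted male SD rats (8 weeks, 250–270 g; n = 5) were dosed orally with test flavonol 5 mg/kg together with sulfasalazine 2 mg/kg. Flavonol in plasma was quantified by LC-MS/MS: methanol/IS protein precipitation, C18 gradient of ammonium formate and formic acid–acetonitrile. Noncompartmental parameters: AUClast by trapezoidal rule, AUCinf by extrapolation, Cmax/Tmax observed, t1/2 from terminal slope; mean ± SD.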

The test system of data set [4] is BCRP. The settings on record: cited from earlier work.
Data set [5] has as its system BCRP. The settings on record: cited from earlier work. The source holds these as a separate data set.
For data set [6], the system named is BCRP. The settings on record: amentoflavone 30 mg/kg co-administered with mitoxantrone, rats; cited from earlier work.
Data set [7] relates to BCRP. The settings on record: read-out: IC50 for BCRP inhibition; cited from earlier work.

The molecule `COc1ccc2oc(-c3cccc(OC)c3OC)c(OC)c(=O)c2c1` [compound 47, 3,6,2’,3’-Tetramethoxyflavone] returned an IC50 on BCRP [1] greater than 10 µM. Consider `COc1cc(O)c2c(=O)c(OC)c(-c3ccc(OC)c(OC)c3)oc2c1` [compound 50, 5-Hydroxy-3,7,3’,4’-tetramethoxyflavone], for which the “reversal of BCRP-mediated resistance to SN-38” value (“reversal” for short) with MDCKII-BCRP cells is on record as “almost completely reversed BCRP-mediated resistance to SN-38”. At BCRP [1], this molecule had an IC50 of less than 5 µM. On the same counts, the results for `O=c1c(O)c(-c2cccc(O)c2)oc2cc(O)ccc12` [compound 8, 3,7,3’-Trihydroxyflavone] are “almost completely reversed BCRP-mediated resistance to SN-38” and less than 5 µM. At BCRP [1], `COc1ccc(-c2oc3cc(OC)c(OC)c(OC)c3c(=O)c2OC)cc1OC` [compound no. 54, 3,5,6,7,3’,4’-Hexamethoxyflavone] came in with an IC50 of less than 5 µM and an inhibition at 20 min, 2 µM of 52%. Consider `O=C(O)c1cc(/N=N/c2ccc(S(=O)(=O)Nc3ccccn3)cc2)ccc1O` [Sulfasalazine, sulfasalazine, reference compound], for which the figures for the half-life at BCRP [2] (sulfasalazine 2 mg/kg oral + 3,4’-dimethoxyflavone 5 mg/kg) and at BCRP [2] (sulfasalazine 2 mg/kg oral + 3,6,3’,4’-tetramethoxyflavone 5 mg/kg) were 1.76 ± 0.29 h and 2.34 ± 1.23 h, respectively. `O=c1c(O)c(-c2ccccc2)oc2cc(O)ccc12` [compound no. 7, 3,7-Dihydroxyflavone] displayed an IC50 against BCRP [1] of less than 5 µM. With `COc1ccc(-c2oc3ccccc3c(=O)c2OC)cc1` [compound no. 37, 3,4’-Dimethoxyflavone], on BCRP [2], the “increase of sulfasalazine AUClast versus sulfasalazine alone” value amounted to 1.79 fold and the “increase of sulfasalazine Cmax versus sulfasalazine alone” value is given as “approximately 1.83 fold”. In addition, in data set [3], the AUC(0-t) stood at 0.0124 ± 0.005 µg·h/mL, the Cmax was determined as 0.0135 ± 0.0088 µg/mL and the half-life was 0.54 ± 0.15 h. Consider `O=c1c(O)c(-c2ccc(O)cc2O)oc2cc(O)cc(O)c12` [compound 31, 3,5,7,2’,4’-Pentahydroxyflavone], for which, at BCRP [1], the IC50 was greater than 10 µM. In the case of `COc1ccc2c(=O)c(OC)c(-c3ccc(O)c(OC)c3)oc2c1` [compound no. 43, 4’-Hydroxy-3,7,3’-trimethoxyflavone], the “reversal” value with MDCKII-BCRP cells is on record as “almost completely reversed BCRP-mediated resistance to SN-38”. On BCRP [1], this molecule displayed an IC50 of less than 5 µM and an inhibition at 20 min, 2 µM of 45.2%.

The molecule `Cc1c(O)cc(O)c2c(=O)c(O)c(-c3ccc(O)c(O)c3)oc12` [compound 32, 3,5,7,3’,4’-Pentahydroxy-8-methylflavone] returned an IC50 against BCRP [1] of less than 5 µM. On to `CC(C)c1nc(N(C)S(C)(=O)=O)nc(-c2ccc(F)cc2)c1/C=C/[C@@H](O)C[C@@H](O)CC(=O)O` [rosuvastatin, reference compound], for which the “increase in maximum plasma concentration” value in the data set with BCRP [4] (421CA or 421AA genotypes versus 421CC wild-type homozygous genotype) is recorded as 1.9 fold. Consider `COc1cc(-c2oc3cc(O)cc(O)c3c(=O)c2O)ccc1O` [compound no. 29, 3,5,7,4’-Tetrahydroxy-3’-methoxyflavone], for which the inhibition at 20 min, 2 µM at BCRP [1] stood at 45.5%. `O=c1c(O)c(-c2ccc(O)c(O)c2)oc2cc(O)cc(O)c12` [compound no. 27, 3,5,7,3’,4’-Pentahydroxyflavone]: at BCRP [1], the half-inhibitory concentration (IC50) is less than 5 µM and the inhibition at 20 min, 2 µM was determined as 45.9%. As for `COc1ccc(-c2oc3cc(OC)c(O)c(OC)c3c(=O)c2OC)cc1O` [compound 52, 6,3’-Dihydroxy-3,5,7,4’-tetramethoxyflavone], the IC50 against BCRP [1] was less than 5 µM. Consider `COc1ccc2oc(-c3ccc(OC)c(OC)c3)c(OC)c(=O)c2c1` [compound no. 46, 3,6,3’,4’-Tetramethoxyflavone], for which, at BCRP [2], the “increase of sulfasalazine AUClast versus sulfasalazine alone” value is 1.74 fold and the “increase of sulfasalazine Cmax versus sulfasalazine alone” value stood at 2.02 fold. In addition, in data set [3], the area under the curve AUC(0-t) was determined as 0.0223 ± 0.0016 µg·h/mL, the Cmax was 0.0133 ± 0.0006 µg/mL and the half-life is 2.24 ± 0.17 h. In addition, the “reversal” value with MDCKII-BCRP cells was “almost completely reversed BCRP-mediated resistance to SN-38”. Moreover, at BCRP [1], the IC50 is less than 5 µM and the inhibition at 20 min, 2 µM came to 49.9%. As to `O=c1[nH]c(=O)c2c[nH]nc2[nH]1` [oxypurinol], the prolongation of half-life with BCRP [4] (individuals homozygous for the p.Q141K variant) is on record as 1.8 fold. On to `COc1cc(Nc2ncc(F)c(Nc3ccc4c(n3)N(COP(=O)(O)O)C(=O)C(C)(C)O4)n2)cc(OC)c1OC` [Fostamatinib], for which the “increase of the plasma concentration of rosuvastatin” value with BCRP [5] was “approximately two-fold”.

As to `COc1ccc(-c2oc3cc(OC)c(OC)c(OC)c3c(=O)c2OC)cc1` [compound 53, 3,5,6,7,4’-Pentamethoxyflavone], the IC50 on BCRP [1] is less than 5 µM.

Molecule `COc1ccc(-c2oc3cc(O)cc(O)c3c(=O)c2OC)cc1O` [compound 48, 5,7,3’-Trihydroxy-3,4’-dimethoxyflavone] yielded a half-maximal inhibitory concentration (IC50) against BCRP [1] of less than 5 µM. On to `O=c1cc(-c2ccc(O)c(-c3c(O)cc(O)c4c(=O)cc(-c5ccc(O)cc5)oc34)c2)oc2cc(O)cc(O)c12` [amentoflavone], for which the “increase of the AUC of mitoxantrone” value with BCRP [6] is reported as 1.23 fold. Further, the IC50 with BCRP [7] is roughly 4 µM.

Broadly, the IC50 is the point on the concentration scale where inhibition reaches its midpoint. Usually inhibition stands for how much of the control response was suppressed. The half-life is how long it takes for the measured level to halve. Usually AUC(0-t) stands for exposure summed from dosing to a finite time, without extrapolation to infinity. One may read the Cmax as the maximum level reached in the sampled fluid or tissue.
